Measured values: article PMC5976445 (Journal of inorganic biochemistry, 2018)
Like-named read-outs stand apart in the source and are kept apart here.

Assays:
CYP101D1 [1] = biological target: T1, CYP101D1 (Novosphingobium aromaticivorans, UniProt Q2GB12); test: isothermal titration calorimetry; format: binding
T1 sequence (Q2GB12 1-421): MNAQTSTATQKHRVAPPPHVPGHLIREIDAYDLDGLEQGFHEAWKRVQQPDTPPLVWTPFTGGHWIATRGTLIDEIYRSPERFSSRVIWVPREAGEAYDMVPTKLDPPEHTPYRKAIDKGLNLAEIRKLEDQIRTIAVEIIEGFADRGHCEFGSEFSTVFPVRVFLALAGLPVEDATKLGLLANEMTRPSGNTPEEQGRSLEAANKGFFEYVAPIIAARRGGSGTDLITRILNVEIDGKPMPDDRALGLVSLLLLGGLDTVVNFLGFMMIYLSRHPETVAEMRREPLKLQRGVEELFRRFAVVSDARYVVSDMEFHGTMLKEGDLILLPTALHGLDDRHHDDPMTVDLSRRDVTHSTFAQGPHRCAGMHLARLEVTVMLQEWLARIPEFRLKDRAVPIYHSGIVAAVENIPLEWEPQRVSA
Summary of the method: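 CYP101D1, expressed His-tagged in E. coli BL21(DE3), Ni-IMAC purified, thrombin-cleaved and gel-filtered. ITC at 25°C in 50 mM potassium phosphate without reducing agents. Either 600 μM–1 mM test compound was titrated into 40–50 μM CYP101D1, or 2 mM redox partner into 50 μM CYP101D1 (±1 mM camphor). 18 × 2 μL injections, 150 s apart, 750 rpm. Corrected for dilution enthalpy. 3–5 runs.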

CYP101D1 [2] = biological target: CYP101D1 (UniProt Q2GB12); test: ITC
CYP101D1 [3] = biological target: CYP101D1 (UniProt Q2GB12); test: ITC; remark: listed apart in the source
CYP101D1 [4] = biological target: CYP101D1 (UniProt Q2GB12); test: ITC; remark: listed apart in the source
CYP101D1 [5] = biological target: CYP101D1 (UniProt Q2GB12); test: ITC; remark: listed apart in the source

Row | Kd (CYP101D1 [1]) | Kd (CYP101D1 [2]) | dH (CYP101D1 [2]) | Kd (CYP101D1 [3]) | Kd (CYP101D1 [4]) | Kd (CYP101D1 [5]) | dH (CYP101D1 [5]) | Molecule
1 | 14.9 µM | – | – | – | – | – | – | CC1(C)[C@@H]2CC[C@@]1(C)C(=O)C2 [D-camphor]
2 | – | 94.8 µM | -76.1 kJ/mol | 43.3 µM | 97.7 µM | 41.1 µM | -50.6 kJ/mol | Arx (natural protein)
